{"source": "ChEMBL document CHEMBL4689842", "about": "“EUbOPEN Chemogenomics Library wave 1” (2021)", "system": "HEK-293T", "experiment": "Multiplex assay against HEK293T;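 on Population Tubulin-Different-Phenotype (%): share of the cells with healthy nuclei that show this phenotype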", "assay_type": "toxicity, cell-based", "conditions": "human", "summary_of_the_method": "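Tubulin, mitochondrial-mass and membrane-permeability phenotypes are per cents of healthy-nucleus cells. Cells were gated by CellPathfinder machine learning into Hoechst high-intensity objects or normal cells, normal cells into healthy, pyknosed or fragmented nuclei, and pyknosed cells into mitotic or apoptotic. Before that, live cells stained at seeding with Hoechst33342, BioTracker Green Microtubule Cytoskeleton Dye, MitoTracker Red and Annexin V Alexa Fluor 680 were imaged on a CQ1 microscope at 37°C and 5% CO2 after compound addition.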", "key": {"[1]": {"conditions": "12 h, 1 µM, compound concentration 1 uM, replicate 1"}, "[2]": {"conditions": "12 h, 1 µM, compound concentration 1 uM, replicate 2"}, "[3]": {"conditions": "12 h, 10 µM, compound concentration 10 uM, replicate 1"}, "[4]": {"conditions": "12 h, 10 µM, compound concentration 10 uM, replicate 2"}, "[5]": {"conditions": "24 h, 1 µM, compound concentration 1 uM, replicate 1"}, "[6]": {"conditions": "24 h, 1 µM, compound concentration 1 uM, replicate 2"}, "[7]": {"conditions": "24 h, 10 µM, compound concentration 10 uM, replicate 1"}, "[8]": {"conditions": "24 h, 10 µM, compound concentration 10 uM, replicate 2"}}, "data": [{"smiles": "CCn1cc(-c2ccnc3[nH]c(-c4cccc(CN(C)C)c4)cc23)c(-c2ccc(NC(=O)N(C)C)cc2)n1", "note": "[GSK-1070916]", "values": [{"measurement": "Population Apoptotic (%)", "setting": "[1]", "result": 17, "unit": "%"}, {"measurement": "Population Fragmented Nuclei (%)", "setting": "[1]", "result": 16, "unit": "%"}, {"measurement": "Population Healthy Nuclei (%)", "setting": "[1]", "result": 64, "unit": "%"}, {"measurement": "Population Hoechst High Intensity Objects (%)", "setting": "[1]", "result": 11, "unit": "%"}, {"measurement": "Population Membrane Permeable-Phenotype (%)", "setting": "[1]", "result": 16, "unit": "%"}, {"measurement": "Population Mitochondria Different-Phenotype (%)", "setting": "[1]", "result": 9, "unit": "%"}, {"measurement": "Population Mitotic Cells (%)", "setting": "[1]", "result": 82, "unit": "%"}, {"measurement": "Population Normal (%)", "setting": "[1]", "result": 88, "unit": "%"}, {"measurement": "Population Pyknosed Nuclei (%)", "setting": "[1]", "result": 18, "unit": "%"}, {"measurement": "Population Tubulin-Different-Phenotype (%)", "setting": "[1]", "result": 18, "unit": "%"}, {"measurement": "Total Cell Count", "setting": "[1]", "result": 676}, {"measurement": "Population Apoptotic (%)", "setting": "[2]", "result": 8, "unit": "%"}, {"measurement": "Population Fragmented Nuclei (%)", "setting": "[2]", "result": 6, "unit": "%"}, {"measurement": "Population Healthy Nuclei (%)", "setting": "[2]", "result": 84, "unit": "%"}, {"measurement": "Population Hoechst High Intensity Objects (%)", "setting": "[2]", "result": 2, "unit": "%"}, {"measurement": "Population Membrane Permeable-Phenotype (%)", "setting": "[2]", "result": 9, "unit": "%"}, {"measurement": "Population Mitochondria Different-Phenotype (%)", "setting": "[2]", "result": 13, "unit": "%"}, {"measurement": "Population Mitotic Cells (%)", "setting": "[2]", "result": 91, "unit": "%"}, {"measurement": "Population Normal (%)", "setting": "[2]", "result": 97, "unit": "%"}, {"measurement": "Population Pyknosed Nuclei (%)", "setting": "[2]", "result": 8, "unit": "%"}, {"measurement": "Population Tubulin-Different-Phenotype (%)", "setting": "[2]", "result": 36, "unit": "%"}, {"measurement": "Total Cell Count", "setting": "[2]", "result": 1405}, {"measurement": "Population Apoptotic (%)", "setting": "[3]", "result": 28, "unit": "%"}, {"measurement": "Population Fragmented Nuclei (%)", "setting": "[3]", "result": 14, "unit": "%"}, {"measurement": "Population Healthy Nuclei (%)", "setting": "[3]", "result": 49, "unit": "%"}, {"measurement": "Population Hoechst High Intensity Objects (%)", "setting": "[3]", "result": 24, "unit": "%"}, {"measurement": "Population Membrane Permeable-Phenotype (%)", "setting": "[3]", "result": 16, "unit": "%"}, {"measurement": "Population Mitochondria Different-Phenotype (%)", "setting": "[3]", "result": 32, "unit": "%"}, {"measurement": "Population Mitotic Cells (%)", "setting": "[3]", "result": 71, "unit": "%"}, {"measurement": "Population Normal (%)", "setting": "[3]", "result": 75, "unit": "%"}, {"measurement": "Population Pyknosed Nuclei (%)", "setting": "[3]", "result": 35, "unit": "%"}, {"measurement": "Population Tubulin-Different-Phenotype (%)", "setting": "[3]", "result": 91, "unit": "%"}, {"measurement": "Total Cell Count", "setting": "[3]", "result": 688}, {"measurement": "Population Apoptotic (%)", "setting": "[4]", "result": 8, "unit": "%"}, {"measurement": "Population Fragmented Nuclei (%)", "setting": "[4]", "result": 1, "unit": "%"}, {"measurement": "Population Healthy Nuclei (%)", "setting": "[4]", "result": 81, "unit": "%"}, {"measurement": "Population Hoechst High Intensity Objects (%)", "setting": "[4]", "result": 10, "unit": "%"}, {"measurement": "Population Membrane Permeable-Phenotype (%)", "setting": "[4]", "result": 14, "unit": "%"}, {"measurement": "Population Mitochondria Different-Phenotype (%)", "setting": "[4]", "result": 37, "unit": "%"}, {"measurement": "Population Mitotic Cells (%)", "setting": "[4]", "result": 91, "unit": "%"}, {"measurement": "Population Normal (%)", "setting": "[4]", "result": 89, "unit": "%"}, {"measurement": "Population Pyknosed Nuclei (%)", "setting": "[4]", "result": 17, "unit": "%"}, {"measurement": "Population Tubulin-Different-Phenotype (%)", "setting": "[4]", "result": 99, "unit": "%"}, {"measurement": "Total Cell Count", "setting": "[4]", "result": 1174}, {"measurement": "Population Apoptotic (%)", "setting": "[5]", "result": 15, "unit": "%"}, {"measurement": "Population Fragmented Nuclei (%)", "setting": "[5]", "result": 13, "unit": "%"}, {"measurement": "Population Healthy Nuclei (%)", "setting": "[5]", "result": 73, "unit": "%"}, {"measurement": "Population Hoechst High Intensity Objects (%)", "setting": "[5]", "result": 8, "unit": "%"}, {"measurement": "Population Membrane Permeable-Phenotype (%)", "setting": "[5]", "result": 18, "unit": "%"}, {"measurement": "Population Mitochondria Different-Phenotype (%)", "setting": "[5]", "result": 6, "unit": "%"}, {"measurement": "Population Mitotic Cells (%)", "setting": "[5]", "result": 84, "unit": "%"}, {"measurement": "Population Normal (%)", "setting": "[5]", "result": 91, "unit": "%"}, {"measurement": "Population Pyknosed Nuclei (%)", "setting": "[5]", "result": 12, "unit": "%"}, {"measurement": "Population Tubulin-Different-Phenotype (%)", "setting": "[5]", "result": 37, "unit": "%"}, {"measurement": "Total Cell Count", "setting": "[5]", "result": 672}, {"measurement": "Population Apoptotic (%)", "setting": "[6]", "result": 3, "unit": "%"}, {"measurement": "Population Fragmented Nuclei (%)", "setting": "[6]", "result": 9, "unit": "%"}, {"measurement": "Population Healthy Nuclei (%)", "setting": "[6]", "result": 85, "unit": "%"}, {"measurement": "Population Hoechst High Intensity Objects (%)", "setting": "[6]", "result": 5, "unit": "%"}, {"measurement": "Population Membrane Permeable-Phenotype (%)", "setting": "[6]", "result": 12, "unit": "%"}, {"measurement": "Population Mitochondria Different-Phenotype (%)", "setting": "[6]", "result": 3, "unit": "%"}, {"measurement": "Population Mitotic Cells (%)", "setting": "[6]", "result": 96, "unit": "%"}, {"measurement": "Population Normal (%)", "setting": "[6]", "result": 94, "unit": "%"}, {"measurement": "Population Pyknosed Nuclei (%)", "setting": "[6]", "result": 5, "unit": "%"}, {"measurement": "Population Tubulin-Different-Phenotype (%)", "setting": "[6]", "result": 43, "unit": "%"}, {"measurement": "Total Cell Count", "setting": "[6]", "result": 1602}, {"measurement": "Population Apoptotic (%)", "setting": "[7]", "result": 31, "unit": "%"}, {"measurement": "Population Fragmented Nuclei (%)", "setting": "[7]", "result": 17, "unit": "%"}, {"measurement": "Population Healthy Nuclei (%)", "setting": "[7]", "result": 57, "unit": "%"}, {"measurement": "Population Hoechst High Intensity Objects (%)", "setting": "[7]", "result": 33, "unit": "%"}, {"measurement": "Population Membrane Permeable-Phenotype (%)", "setting": "[7]", "result": 9, "unit": "%"}, {"measurement": "Population Mitochondria Different-Phenotype (%)", "setting": "[7]", "result": 42, "unit": "%"}, {"measurement": "Population Mitotic Cells (%)", "setting": "[7]", "result": 68, "unit": "%"}, {"measurement": "Population Normal (%)", "setting": "[7]", "result": 66, "unit": "%"}, {"measurement": "Population Pyknosed Nuclei (%)", "setting": "[7]", "result": 24, "unit": "%"}, {"measurement": "Population Tubulin-Different-Phenotype (%)", "setting": "[7]", "result": 89, "unit": "%"}, {"measurement": "Total Cell Count", "setting": "[7]", "result": 562}, {"measurement": "Population Apoptotic (%)", "setting": "[8]", "result": 10, "unit": "%"}, {"measurement": "Population Fragmented Nuclei (%)", "setting": "[8]", "result": 3, "unit": "%"}, {"measurement": "Population Healthy Nuclei (%)", "setting": "[8]", "result": 84, "unit": "%"}, {"measurement": "Population Hoechst High Intensity Objects (%)", "setting": "[8]", "result": 17, "unit": "%"}, {"measurement": "Population Membrane Permeable-Phenotype (%)", "setting": "[8]", "result": 18, "unit": "%"}, {"measurement": "Population Mitochondria Different-Phenotype (%)", "setting": "[8]", "result": 39, "unit": "%"}, {"measurement": "Population Mitotic Cells (%)", "setting": "[8]", "result": 89, "unit": "%"}, {"measurement": "Population Normal (%)", "setting": "[8]", "result": 82, "unit": "%"}, {"measurement": "Population Pyknosed Nuclei (%)", "setting": "[8]", "result": 11, "unit": "%"}, {"measurement": "Population Tubulin-Different-Phenotype (%)", "setting": "[8]", "result": 98, "unit": "%"}, {"measurement": "Total Cell Count", "setting": "[8]", "result": 1112}]}]}
